Measured values: ChEMBL document CHEMBL1781963, “Discovery of novel hepatoselective HMG-CoA reductase inhibitors for treating hypercholesterolemia: a bench-to-bedside case study on tissue selective drug distribution” (Bioorg Med Chem Lett, 2011)
Blank lines part the entries; values can stand above or below the compound they belong to.

Assays:
[1] = Cmax in human plasma at 10 mg administered qd for 14 days; type: ADME, organism-based; set-up: dose 10 mg
Plasma [2] = assay: fCmax in human plasma at 1 mg administered as single dose; type: ADME, cell-free
Summary of the method: (§1)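 Phase 1 single ascending oral dose in healthy volunteers, with N per dose group. Total plasma Cmax and AUC(0-∞) were measured. Free-drug exposures were derived from these using plasma protein binding (human plasma fu measured at 0.5 μg/mL).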

[3] = Cmax in human plasma at 1 mg administered as single dose; type: ADME, organism-based; set-up: dose 1 mg
Summary of the method: (§2)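 Phase 1 single ascending oral dose in healthy volunteers, about 5–6 subjects per dose. Total plasma drug Cmax and AUC(0-∞) were measured. Free-drug exposures were derived using plasma protein binding.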

[4] = Cmax in human plasma at 160 mg administered as single dose; type: ADME, organism-based; set-up: dose 160 mg; summary of the method: as §2
[5] = Cmax in human plasma at 5 mg administered as single dose; type: ADME, organism-based; set-up: dose 5 mg; summary of the method: as §2
Plasma [6] = assay: fCmax in human plasma at 80 mg administered as single dose; type: ADME, cell-free; summary of the method: as §1
[7] = AUC (0 to infinity) in human plasma at 20 mg administered as single dose; type: ADME, cell-free; set-up: dose 20 mg, time infinity; summary of the method: as §2
Homo sapiens [8] = assay: Inhibition of HMG-CoA reductase in human assessed as decrease in AUC (0 to 72 hrs) of mevalonate level in plasma at 160 mg administered as single dose relative to control; type: functional
Plasma [9] = assay: fAUC (0 to infinity) in human plasma at 20 mg administered as single dose; type: ADME, cell-free; summary of the method: as §1
[10] = Terminal half life in human plasma at 320 mg administered as single dose; type: ADME, cell-free; conditions: read-out: beta t1/2 (converted)
Homo sapiens [11] = assay: Inhibition of HMG-CoA reductase in human assessed as decrease in AUC (0 to 72 hrs) of mevalonate level in plasma at 240 mg administered as single dose relative to control; type: functional
Plasma [12] = assay: fAUC (0 to infinity) in human plasma at 10 mg administered as single dose; type: ADME, cell-free; summary of the method: as §1
[13] = Cmax in human plasma at 3 mg administered as single dose; type: ADME, organism-based; set-up: dose 3 mg; summary of the method: as §2
Plasma [14] = assay: fAUC (0 to infinity) in human plasma at 120 mg administered as single dose; type: ADME, cell-free; summary of the method: as §1
Syrian golden hamster = assay: Inhibition of cholesterol synthesis in golden syrian hamster assessed as reduction of [14C]-cholesterol level at 10 mg/kg, po followed by 3 hrs after treated with 80 uCi, ip of [14C]-sodium acetate measured after 5 hrs by liquid scintillation counting relative to control; type: functional; conditions: Mesocricetus auratus
Summary of the method: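 Separate hamster groups dosed po at 10 mg/kg at t = 0 h. 14C sodium acetate ip at t = 3 h, blood 14C cholesterol at t = 5 h. Percent change vs untreated controls, n = 8/group.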

[15] = Terminal half life in human plasma at 240 mg administered as single dose; type: ADME, cell-free; conditions: read-out: beta t1/2 (converted)
Homo sapiens [16] = assay: Inhibition of HMG-CoA reductase in human assessed as decrease in AUC (0 to 24 hrs) of mevalonate level in plasma at 3 mg administered as single dose relative to control; type: functional

- Cmax [1]: 4.58 ng/mL
Compound: CC(C)c1nc(N(C)S(C)(=O)=O)nc(-c2ccc(F)cc2)c1/C=C/[C@@H](O)C[C@@H](O)CC(=O)O [ROSUVASTATIN]

- fCmax (Plasma [2]): 1.71 ng/mL
- Cmax [3]: 33.5 ng/mL
- Cmax [4]: 6810 ng/mL
- Cmax [5]: 196 ng/mL
- fCmax (Plasma [6]): 228 ng/mL
- AUC(0-inf) [7]: 1930 ng·h/mL
- fAUC (Plasma [9]): 98.4 ng·h/mL
Compound: Cc1ccc(CNC(=O)c2nn(-c3ccc(F)cc3)c(CC[C@@H](O)C[C@@H](O)CC(=O)O)c2C(C)C)cc1
- inhibition (INH) (Homo sapiens [8]): -24%

- half-life [10]: 7.36 h
- fAUC (Plasma [12]): 0.786 ng·h/mL
- Cmax [13]: 0.0552 ng/mL
- fAUC (Plasma [14]): 3.63 ng·h/mL
- half-life [15]: 4.06 h
Compound: O=C([O-])C[C@H](O)C[C@H](O)CCn1c(-c2ccc(F)cc2)nc(C(=O)NCc2cccc(F)c2)c1C1CC1.[Na+]
- inhibition (INH) (Homo sapiens [11]): -30%
- inhibition in vivo at 10 mg/kg (Syrian golden hamster): -43%
- inhibition (INH) (Homo sapiens [16]): -5%
